“And” between values parts separate entries of the source, which are not always exact repeats. Equal values may be shown once. Read-outs that look alike come from different tables or passages of the source.

The results in this text go back to PMC9044819 (RSC Advances, 2021).

For one data set, the target named is Human VEGFR-2 (Homo sapiens, UniProt P35968). The experiment in a line: In vitro VEGFR-2 assay. The data set is classed as biochemical.
The subject of the next data set is BAX. The experiment in a line: Western blot, BAX expression in HepG-2. The data set is classed as cell-based, human. The gist of the method: (§1)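 HepG-2 cells exposed 24 h to test compound at 2.3 μM, then probed by western blot for BAX, Bcl-2, active caspase-9 and active caspase-3. Each band is normalized to β-actin and expressed relative to control, and the BAX/Bcl-2 ratio is also tabulated. Values are mean ± SEM of three independent experiments, with significance flagged at p < 0.05, 0.01 and 0.001.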

The test system of another data set is BAX/Bcl-2 ratio. The experiment in a line: Western blot, BAX/Bcl-2 ratio in HepG-2. The data set is classed as cell-based, human. As to conditions: HepG-2 treated 24 h, 2.3 μM; control 1.00; mean ± SEM. The essentials: as §1
A general note: In western blotting, separated proteins are transferred to a membrane and probed.

A further data set deals with primary rat hepatocytes. Nature of the data set: In vitro cytotoxicity against normal hepatic cells. The data set is classed as cell-based. As to conditions: HepG-2 vs primary rat hepatocytes.
A further data set concerns caspase-3. The experiment in a line: Western blot, active caspase-3 in HepG-2. Format: cell-based, human. The essentials: as §1
In the next data set the test system is MCF-7. The experiment in a line: cells. The data set is classed as cell-based, human.
A further data set has as its system Bcl-2. The experiment in a line: Western blot, Bcl-2 expression in HepG-2. Format: cell-based, human. The essentials:
as §1

A further data set concerns HepG-2 cells. Nature of the data set: Cell cycle analysis. The data set is classed as cell-based, human. The conditions noted are these: HepG-2, 17b 2.3 μM.
The next data set has as its system HepG-2. The experiment in a line: MTT anti-proliferative assay, HepG-2. The data set is classed as cell-based, human. In general terms: Formazan colour is commonly taken as a measure of viable cells.
The test system of a further data set is caspase-9. The experiment in a line: Western blot, active caspase-9 in HepG-2. The data set is classed as cell-based, human. The gist of the method:
as §1

Setting [1] is: HepG-2 treated 24 h, 2.3 μM, control 1.00, mean ± SEM.

Human VEGFR-2, sequence (P35968 20-1356): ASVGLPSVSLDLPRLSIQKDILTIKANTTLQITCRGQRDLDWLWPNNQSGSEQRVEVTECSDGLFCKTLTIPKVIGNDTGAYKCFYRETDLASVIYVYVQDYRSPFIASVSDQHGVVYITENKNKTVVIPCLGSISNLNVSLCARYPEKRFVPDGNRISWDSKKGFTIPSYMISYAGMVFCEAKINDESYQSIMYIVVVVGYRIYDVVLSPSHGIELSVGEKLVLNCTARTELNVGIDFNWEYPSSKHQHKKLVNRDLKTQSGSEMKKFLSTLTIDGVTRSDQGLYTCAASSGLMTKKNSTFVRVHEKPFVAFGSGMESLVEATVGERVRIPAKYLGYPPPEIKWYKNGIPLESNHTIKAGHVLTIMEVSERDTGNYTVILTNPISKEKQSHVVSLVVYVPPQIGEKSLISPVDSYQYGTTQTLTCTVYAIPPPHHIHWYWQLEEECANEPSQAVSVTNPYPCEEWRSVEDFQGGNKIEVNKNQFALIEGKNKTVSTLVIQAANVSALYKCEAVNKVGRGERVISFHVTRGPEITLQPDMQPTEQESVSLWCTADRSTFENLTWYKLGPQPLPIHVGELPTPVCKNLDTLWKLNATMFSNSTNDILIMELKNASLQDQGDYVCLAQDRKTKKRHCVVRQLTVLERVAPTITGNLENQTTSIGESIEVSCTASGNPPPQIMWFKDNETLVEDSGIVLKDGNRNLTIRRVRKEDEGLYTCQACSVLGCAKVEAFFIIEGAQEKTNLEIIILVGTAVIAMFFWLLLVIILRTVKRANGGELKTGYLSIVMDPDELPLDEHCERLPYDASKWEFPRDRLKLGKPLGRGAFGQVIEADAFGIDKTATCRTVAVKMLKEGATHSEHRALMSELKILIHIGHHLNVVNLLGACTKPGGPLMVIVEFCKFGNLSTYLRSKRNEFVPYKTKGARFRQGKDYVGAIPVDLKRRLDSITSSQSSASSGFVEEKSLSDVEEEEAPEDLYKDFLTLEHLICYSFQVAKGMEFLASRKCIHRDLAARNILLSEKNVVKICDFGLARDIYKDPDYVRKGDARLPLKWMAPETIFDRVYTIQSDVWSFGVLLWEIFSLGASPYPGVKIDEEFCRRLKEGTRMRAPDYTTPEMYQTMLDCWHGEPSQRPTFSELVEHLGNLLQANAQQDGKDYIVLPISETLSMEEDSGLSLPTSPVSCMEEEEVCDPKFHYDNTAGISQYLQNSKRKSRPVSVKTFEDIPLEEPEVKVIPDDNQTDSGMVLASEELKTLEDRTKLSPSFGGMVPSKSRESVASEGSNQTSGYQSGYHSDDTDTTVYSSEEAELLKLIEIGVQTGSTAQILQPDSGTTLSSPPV

A word on the IC50: it is the concentration that gives 50% inhibition. At Human VEGFR-2, `CCCCNC(=O)c1ccc(NC(=O)CSc2nc3ccccc3nc2C)cc1` [Compound 15a, N-Butyl-4-(2-((3-methylquinoxalin-2-yl)thio)acetamido)benzamide] yielded an IC50 of 23.1 ± 0.8 nM.

Regarding `Cc1nc2ccccc2nc1SCC(=O)Nc1ccc(C(=O)Nc2cccc(Cl)c2)cc1` [Compound 15b, N-(3-Chlorophenyl)-4-(2-((3-methylquinoxalin-2-yl)thio)acetamido)benzamide], on Human VEGFR-2, the IC50 worked out at 3.4 ± 0.2 nM.

As for `Cc1nc2ccccc2nc1SCC(=O)Nc1ccc(C(=O)Nc2ccc(O)cc2)cc1` [Compound 15c, N-(4-Hydroxyphenyl)-4-(2-((3-methylquinoxalin-2-yl)thio)acetamido)benzamide], the IC50 on Human VEGFR-2 worked out at 27.8 ± 1.2 nM.

`Cc1nc2ccccc2nc1SCC(=O)Nc1ccc(C(=O)Nc2ccc([N+](=O)[O-])cc2O)cc1` [Compound 15d, N-(2-Hydroxy-4-nitrophenyl)-4-(2-((3-methylquinoxalin-2-yl)thio)acetamido)benzamide] had a concentration for half-maximal inhibition (IC50) at Human VEGFR-2 of 31.5 ± 1.3 nM.

At Human VEGFR-2, `Cc1nc2ccccc2nc1SCC(=O)Nc1ccc(C(=O)NNC(=O)c2ccccc2O)cc1` [Compound 16, N-(4-(2-(2-Hydroxybenzoyl)hydrazine-1-carbonyl)phenyl)-2-((3-methylquinoxalin-2-yl)thio)acetamide] displayed an IC50 of 18.5 ± 0.8 nM.

`CCCCNC(=O)c1ccc(NC(=O)Cn2c(=O)c(C)nc3ccccc32)cc1` [Compound 17a, N-Butyl-4-(2-(3-methyl-2-oxoquinoxalin-1(2H)-yl)acetamido)benzamide] yielded an IC50 on Human VEGFR-2 of 11.2 ± 0.4 nM.

With `Cc1nc2ccccc2n(CC(=O)Nc2ccc(C(=O)Nc3cccc(Cl)c3)cc2)c1=O` [Compound 17b, N-(3-Chlorophenyl)-4-(2-(3-methyl-2-oxoquinoxalin-1(2H)-yl)acetamido)benzamide], in the data set on BAX (HepG-2, 2.3 μM), the “boost of BAX level” value was “approximately 4 fold”. Further, the “Protein expression (normalized to β-actin) BAX” value with BAX (setting [1]) amounted to 4.21 ± 0.60. In the data set on BAX/Bcl-2 ratio, the “Protein expression (normalized to β-actin) BAX/Bcl-2 ratio” value worked out at 9.30 ± 2.66. The “cytotoxic activity against cancer HepG-2 cell line more than against normal hepatic cells” value in the data set with primary rat hepatocytes was 10 fold. The “increase of caspase-3 level compared to control cells” value in the data set with caspase-3 (HepG-2, 2.3 μM) was 1.8 fold. The “Protein expression (normalized to β-actin) Caspases-3” value in the data set with caspase-3 (setting [1]) turned out to be 1.85 ± 0.26. Besides, the IC50 with MCF-7 (read-out: MCF-7 (IC50), MTT, mean ± S.D. of three experiments) turned out to be 2.8 ± 0.2 µM. Besides, the “downregulation of Bcl-2 level” value with Bcl-2 (HepG-2, 2.3 μM) is “around 3 fold”. Further, the “Protein expression (normalized to β-actin) Bcl-2” value in the data set on Bcl-2 (setting [1]) was found to be 0.32 ± 0.04. Further, in the data set on HepG-2 cells, the “Cell cycle analysis (%) % G1” value is 40.03 ± 2.82 %; the “Cell cycle analysis (%) % G2/M” value was 30.38% and 30.38 ± 2.93 %; the “Cell cycle analysis (%) % S” value was found to be 28.31 ± 1.01%; the “Cell cycle analysis (%) % Sub-G1” value came out at 1.27 ± 0.17%. Moreover, the IC50 in the data set on HepG-2 (read-out: HepG-2 (IC50), MTT, mean ± S.D. of three experiments) amounted to 2.3 ± 0.2 µM. In the data set with caspase-9 (HepG-2, 2.3 μM), the “increase of caspase-9 level compared to control cells” value is 1.74 fold. Moreover, the “Protein expression (normalized to β-actin) Caspases-9” value in the data set with caspase-9 (setting [1]) is listed as 1.74 ± 0.20.

Turning to `Cc1nc2ccccc2n(CC(=O)Nc2ccc(C(=O)Nc3ccc(O)cc3)cc2)c1=O` [Compound 17c, N-(4-Hydroxyphenyl)-4-(2-(3-methyl-2-oxoquinoxalin-1(2H)-yl)acetamido)benzamide], the IC50 on Human VEGFR-2 was determined as 13.9 ± 0.5 nM.

Consider `Cc1nc2ccccc2n(CC(=O)Nc2ccc(C(=O)Nc3ccc([N+](=O)[O-])cc3O)cc2)c1=O` [Compound 17d, N-(2-Hydroxy-4-nitrophenyl)-4-(2-(3-methyl-2-oxoquinoxalin-1(2H)-yl)acetamido)benzamide], for which the IC50 stood at 35.2 ± 1.6 µM with MCF-7 (Homo sapiens, MCF7, read-out: MCF-7 (IC50, μM)); 22.4 ± 1.3 µM with HepG-2 (Homo sapiens, HepG2, read-out: HepG-2 (IC50, μM)); 11.2 ± 0.3 nM against Human VEGFR-2.

Turning to `Cc1nc2ccccc2n(CC(=O)Nc2ccc(C(=O)NNC(=O)c3ccccc3O)cc2)c1=O` [Compound 18, N-(4-(2-(2-Hydroxybenzoyl)hydrazine-1-carbonyl)phenyl)-2-(3-methyl-2-oxoquinoxalin-1(2H)-yl)acetamide], the IC50 against Human VEGFR-2 amounted to 11.2 ± 0.2 nM.

With `CNC(=O)c1cc(Oc2ccc(NC(=O)Nc3ccc(Cl)c(C(F)(F)F)c3)cc2)ccn1` [Sorafenib, sorafenib, reference compound], the “cytotoxic activity against cancer HepG-2 cell line more than against normal hepatic cells” value in the data set on primary rat hepatocytes is reported as 11 fold.
